PGE2 EP2 inh = human EP2 receptor antagonists, primary screen, TR-FRET cAMP, C6 glioma cells | Prostaglandin E2 receptor EP2 subtype (Homo sapiens), P43116 | AID 1422, 2008 | C6 glioma cells expressing human EP2; cells stimulated with saturating PGE2 | 0.52% of 260,000 active | inhibition, % at 25 µM;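 active means percent inhibition above 40 after rounding to a whole number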;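 further: rat C6 glioma host cells with rolipram phosphodiesterase inhibitor present; the protocol text gives 20 µM as final concentration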
PHOSPHO1 inh = PubChem AID 1565 | recombinant PHOSPHO1, absorbance phosphatase assay | inhibition, % at 13.3 µM | 1.1% of 290,000 active; in the data active means inhibition above about 60%
EP2 mod = EP2 receptor modulators, cAMP readout, primary screen, cell-based, HTRF cAMP, PGE2 stimulation | AID 940, 2007 | EP2-expressing cells, cAMP HTRF FRET, PGE2 co-stimulation | 0.83% of 260,000 active | induction, % at 25 µM | Prostaglandin E2 receptor EP2 subtype (Homo sapiens), P43116;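 active means compounds whose cAMP rise, as percent of the full-agonist control response, exceeds 60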;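 further: rat C6 glioma line stably carrying human EP2 under a CMV promoter; the protocol text gives 20 µM as final concentration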
PfG6PD inh = PfG6PD enzyme inhibitors, primary screen, biochemical, fluorescence intensity, uHTS. PfGluPho enzyme, NADPH resazurin-diaphorase fluorescence. inhibition, % at 20 µM. 0.78% of 350,000 active;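 active means inhibition reaching at least a set limit at 20 µM in the primary screen, cut at about 59% in these data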
TbHK1 inh = Trypanosoma brucei hexokinase 1 inhibitors, primary screen, biochemical, G6PDH-coupled NADH absorbance, MLSCN library. 0.11% of 220,000 active. AID 1430, 2008. hexokinase 1 [Trypanosoma brucei]. inhibition, % at 10 µM. recombinant TbHK1, G6PDH-coupled NADH A340;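 active means inhibition of 50% or more in the single-dose primary screen; inactive means inhibition below 50%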
HKDC1 inh = HKDC1 hexokinase inhibitors, primary screen, biochemical, fluorescence, uHTS; AID 493160, 2011; Q2TB90; 0.16% of 340,000 active; inhibition, % at 20 µM; recombinant HKDC1, G6PDH/diaphorase resazurin coupled fluorescence;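 active means inhibition above about 35% when tested at 20 µM, limit read from the data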
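Material – in-house recombinant HK5 (HKDC1) enzyme · Quantity – HKDC1 at 5 µg/mL · Buffer or medium – pH 8.0 Tris buffer with 10 mM MgCl2 · Reagent – glucose with 1 mM ATP · Dosing – single 20 µM dose · Times – reaction time 90 min, room temperature, protected from light · Technique – resorufin fluorescence at 613 nm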
PfGluPho conf = PfG6PD inhibitors, hit retest, confirmation, biochemical, fluorescence intensity, single concentration; 34% of 2,400 active; recombinant PfGluPho, NADPH-diaphorase-resazurin fluorescence; AID 504753, 2011; inhibition, % at 20 µM; shares compounds with PfG6PD inh;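 active means inhibition of at least 50% at 20 µM in any single replicate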
Diaph ctr 10uM = diaphorase inhibitors and chemical oxidizers, confirmation, counter-screen for P. falciparum G6PD inhibitor project, biochemical, fluorescence intensity, 10 µM NADPH | 39% of 820 active | diaphorase-coupled resazurin reduction, NADPH 10 uM | inhibition, % at 20 µM | AID 504862, 2011 | shares compounds with PfG6PD inh;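 active means average inhibition reaching 50% or more with the compound at 20 µM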;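 further: resorufin red fluorescence formed as diaphorase reduces resazurin using NADPH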
Diaph ctr 30uM = diaphorase inhibitors and chemical oxidizers, confirmation, counter-screen for P. falciparum G6PD inhibitor project, biochemical, fluorescence intensity, 30 µM NADPH | shares compounds with PfG6PD inh | Diaphorase/resazurin coupled assay, resorufin fluorescence | 29% of 820 active | inhibition, % at 20 µM;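 active means inhibition averaging 50% or more, tested at 20 µM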
Numbers stand for hits; . = inactive; / = not tested or not shown. Shown are actives, neighbours in structure and some others; about 2.5% of the full set was active somewhere.

SMILES	PGE2 EP2 inh	PHOSPHO1 inh	EP2 mod	PfG6PD inh	TbHK1 inh	HKDC1 inh	PfGluPho conf	others
COc1ccccc1-n1c(SCc2nc3ccccc3c(=O)[nH]2)nnc1-c1ccccc1	.	/	.	/	/	/	/
Cc1nnc(N/N=C/c2ccc(-c3ccc(Br)cc3)o2)n1N	.	.	.	61.0	.	.	.
Cc1cc(C)cc(NC(=O)CCN2CCCCC2)c1	.	/	.	/	/	/	/
CC1(OC(=O)C2CCCC2)C(=O)C=C2C=C(c3ccsc3)N(CCN3CCOCC3)C=C2C1=O (stereo not given)	.	.	.	/	.	/	/
CCCC(=O)N(C)Cc1cc2cc(OC)ccc2[nH]c1=O	.	/	.	/	/	/	/
NC(=S)NNc1ccc(Cl)c(Cl)c1	.	.	.	65.1	.	.	.
COc1ccc(NC(=O)c2ccc(NC(=O)CN3CCN(c4ccc(O)cc4)CC3)cc2)cc1	/	/	/	75	/	.	.
CC(C)c1ccc(C2CC(=O)N3CN(Cc4ccco4)CSC3=C2C#N)cc1 (stereo not given)	.	.	.	61.4	.	.	.
NNC(=O)/C(=C/c1ccc2c(c1)OCO2)NC(=O)c1ccc(Br)cc1	.	/	.	/	/	/	/
O=C(Nc1nnc(C(F)(F)F)s1)c1ccc(Br)s1	.	.	.	85.3	.	.	71.9	Diaph ctr 10uM=65.2;Diaph ctr 30uM=52.3
Cc1cc(C)c2c(=O)n(CC(=O)Nc3cccc(Cl)c3C)sc2n1	44	.	.	106	.	.	85	Diaph ctr 10uM=.;Diaph ctr 30uM=.
O=C(Nc1nnc(C(F)(F)F)s1)c1ccc(Cl)c(Cl)c1	.	/	.	/	/	/	/
N#Cc1cc(-c2ccccc2)nn1-c1ccccc1	.	.	.	80.4	.	.	.
O=C(CCS(=O)(=O)c1ccc(F)cc1)Nc1nc(-c2ccncc2)cs1	/	.	/	61	/	.	.
CCn1c(=O)n(CC)c2cc(N3CCCC3)c(NC(=O)c3cccc(C)c3)cc21	/	.	/	71	/	.	84	Diaph ctr 10uM=.;Diaph ctr 30uM=.
CC(C)(C)c1ccc(C(=O)Nc2cccc([N+](=O)[O-])c2)cc1	.	.	.	74.0	.	.	.
COc1ccccc1CN(CCCn1ccnc1)Cc1ccsc1	.	/	.	/	/	/	/
CCOc1ccc2c(c1)C(C)=CC(C)(C)N2	.	/	.	89.7	/	.	.
COc1cc(N)c2ncccc2c1SC	/	/	/	65.6	/	/	61.7	Diaph ctr 10uM=.;Diaph ctr 30uM=.
Cc1ccc(Nc2nc3ccccc3s2)c(C)c1	.	.	.	.	.	.	/
CCn1c(O)c(C=Nc2ccccc2)sc1=S	.	.	.	68.2	.	.	.
COc1ccc(-c2cc(-c3ccccc3)nc(SC(C)C(=O)O)c2C#N)cc1 (stereo not given)	/	.	/	.	/	.	/
CCS(=O)(=O)Cc1cccs1	.	/	.	/	/	/	/
COc1ccc(OC)c2c1C(=O)C(Cl)=C(Cl)C2=O	112	.	.	125	.	.	112	Diaph ctr 10uM=81;Diaph ctr 30uM=.
CC1CCCN(C(=O)CSc2nnc(-c3ccncc3)n2-c2ccc(F)cc2)C1 (stereo not given)	.	/	.	/	/	/	/

High-throughput results (PubChem)
